The source of these data is publication PMC5592695 (Journal of medicinal chemistry, 2016).

Data set [1] has as its system R4A monoclonal antibody (anti-dsDNA) binding to DWEYS peptide. The data set is described as follows: Competitive inhibition ELISA: R4A antibody binding to DWEYS-coated plates. On the set-up: species or system mouse. The gist of the method: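 D-DWEYS peptide at 20 µg/mL in PBS pH 7.2 coated overnight at 37 °C, uncovered; blocked with 3% BSA/PBS 1 h at 37 °C. R4A (20 µg/mL) preincubated with test compound at varying concentrations 1 h at 37 °C, then added to washed wells 1 h at 37 °C. AP-goat anti-mouse IgG 1:1000, 1 h RT; pNPP substrate 30–60 min; absorbance at 405 nm.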
Background: In an ELISA, binding on a coated surface is turned into a signal by an enzyme label.

In data set [2] the test system is R4A antibody binding to murine glomeruli. Nature of the data set: Kidney glomeruli R4A binding assay. On the set-up: species or system mouse. The following applies: R4A 20 µg/mL preincubated with compound at 50 µM. The gist of the method:
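Glomeruli isolated from mice and adhered to glass slides. R4A was preincubated with test compound for 1 h at 37 °C, then applied to the glomeruli for 1 h at room temperature. Slides were washed with PBS. Bound antibody was detected with FITC-conjugated anti-mouse IgG and imaged by fluorescence microscopy.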

Data set [3] can be described thus: Preliminary pharmacokinetics after intravenous or oral dosing. In kind it is in vivo. The following applies: iv 1 mg/kg or oral gavage 10 mg/kg, male CD-1 mice.
Data set [4] deals with NZB/W F1 mice (SLE model). The data set is described as follows: NZB/W F1 lupus model efficacy testing. It counts as in vivo, mouse. Summed up:
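Female NZB/W F1 mice, randomised to groups (initially n = 10/group), dosed from 22 weeks of age, before severe proteinuria, with test compound or vehicle at 5 mg kg−1 day−1 as two daily ip injections (2.5 mL/kg each). Weekly body weight; proteinuria every 2 weeks; serum stored at −70 °C. Blinded kidney histology scored glomerular sclerosis, cellularity, crescents and interstitial inflammation.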

The subject of data set [5] is R4A antibody neurotoxicity in hippocampal neurons. The data set is described as follows: Neurotoxicity model: R4A injected into hippocampus, TUNEL staining. In kind it is in vivo. The following applies: R4A 20 µg/mL preincubated with 50 µM compound, injected into mouse hippocampus. The gist of the method:
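Male C57BL/6 mice (30–34 g) under 2.5% avertin ip received a 2 µL stereotaxic injection into the dorsal hippocampus (CA1) of R4A (20 µg/mL) preincubated with vehicle or test compound (50 µM).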

Where [6] appears, read: 5 mg/kg chronic dosing, NZB/W F1 mice, versus vehicle.

Take `Cc1c(O)cccc1C(=O)N[C@@H](CSc1ccccc1)[C@H](O)CN1C[C@H]2CCCC[C@H]2C[C@H]1C(=O)NC(C)(C)C` [Compound 2, nelfinavir, reference compound]: the “Inhibition of R4A / anti-dsDNA antibody binding in ELISA (qualitative)” value in data set [1] is recorded as “dose-dependently inhibited the binding of anti-dsDNA antibodies to target antigens”. For the same molecule, in data set [2], the “R4A binding to glomerular antigens” value is “diminished binding to glomerular antigens”.
As to `Cc1cccc(C)c1OCC(=O)N[C@@H](Cc1ccccc1)[C@@H](O)C[C@H](Cc1ccccc1)NC(=O)[C@H](C(C)C)N1CCCNC1=O` [Compound 3, lopinavir], in data set [1], the “Inhibition of R4A / anti-dsDNA antibody binding in ELISA (qualitative)” value is “dose-dependently inhibited the binding of anti-dsDNA antibodies to target antigens”.
For the molecule `CC(C)(C)NC[C@@H]1CC2CCCCC2CN1C[C@@H](O)[C@H](Cc1ccccc1)NC[C@H](CCN)NCC1Nc2ccccc2CC1O` (stereo partly drawn) [Compound 5, 2-{[3-Amino-1-({1-benzyl-3-[3-(tert-butylamino-methyl)-octahydro-isoquinolin-2-yl]-2-hydroxy-propylamino}-methyl)-propylamino]-methyl}-1,2,3,4-tetrahydro-quinolin-3-ol], in data set [3], the “PK profile (comparative)” value is listed as “exhibited the best PK profile” and the “Tolerability in PK study” value was “well tolerated at the administered dose levels”. The Onset of disease entry in data set [4] (5 mg kg−1 day−1 b.i.d. ip, NZB/W F1 mice) is listed as “delayed onset of disease (26–36 weeks)”. Besides, in data set [4] (5 mg kg−1 day−1 in two daily ip injections, female NZB/W F1 mice from 22 weeks of age), the “Body weights versus vehicle” value is “similar”. In addition, in data set [4] (setting [6]), the Kidney histology entry is “preserved histology” and the “Mouse IgG staining (autoantibody deposition) in glomeruli” value is reported as “significantly less staining for mouse IgG”. The “Serum anti-DWEYS reactivity” value in data set [4] (5 mg/kg chronic dosing, NZB/W F1 mice, versus vehicle sera) was “higher anti-DWEYS reactivity”. Further, the “Combined kidney pathology score” value in data set [4] (blinded histopathology, 60 weeks, versus vehicle, p < 0.05) was “significantly lower standard combined pathology scores”. Also, in data set [5], the “Neurotoxic effect of R4A (TUNEL staining, neuronal apoptosis)” value was “abrogated this neurotoxic effect”. Further, the “R4A binding to glomerular antigens” value in data set [2] is “decreased the binding of R4A to kidney tissue”.
Turning to `Cc1c(O)cccc1CN[C@@H](CSc1ccccc1)[C@H](O)CN1C[C@H]2CCCC[C@H]2C[C@H]1CNC(C)(C)C` [Compound 6, 3-({3-[3-(tert-Butylaminomethyl)octahydroisoquinolin-2-yl]-2-hydroxy-1-phenylsulfanylmethylpropylamino}methyl)-2-methylphenol], in data set [5], the “Neurotoxic effect of R4A (TUNEL staining, neuronal apoptosis)” value was “abrogated this neurotoxic effect”. Further, the “R4A binding to glomerular antigens” value in data set [2] is “decreased the binding of R4A to kidney tissue”.
As for `CNCCCN[C@H](CN[C@@H](Cc1ccccc1)C[C@H](O)[C@H](Cc1ccccc1)NCCOc1c(C)cccc1C)C(C)C` [Compound 7, 2-[2-(2,6-Dimethylphenoxy)ethylamino]-5-[3-methyl-2-(3-methylaminopropylamino)butylamino]-1,6-diphenylhexan-3-ol], the “R4A binding to glomerular antigens” value in data set [2] is “decreased the binding of R4A to kidney tissue”.
Take “saquinavir [Compound 1, reference compound]”: in data set [1], the “Inhibition of R4A / anti-dsDNA antibody binding in ELISA (qualitative)” value is “dose-dependently inhibited the binding of anti-dsDNA antibodies to target antigens”. In addition, the “R4A binding to glomerular antigens” value in data set [2] is listed as “diminished binding to glomerular antigens”.
